NPY-Y2 antag – blocks the human neuropeptide Y Y2 receptor; P49146; inhibition, % at 2.7 µM; NPY-Y2 expressing cells, antagonist mode; actives 0.99% (n = 140,000);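 also: 0% = vehicle with agonist challenge and 100% = reference antagonist with challenge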
NPY1 pot ag – potentiators or agonists of human neuropeptide Y receptor Y1; activation, % at 3.6 µM; NPY-Y1 expressing cells, potentiator/agonist activation; actives 0.37% (n = 220,000); P25929; in the data active = activation above about 33%, passing the limit was not always enough;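 also: cells stimulated with NPY at EC10 then isoproterenol at EC100; 0% = low agonist plus stimulus and 100% = saturating agonist plus stimulus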
Target sequence (P25929 whole entry, looked up): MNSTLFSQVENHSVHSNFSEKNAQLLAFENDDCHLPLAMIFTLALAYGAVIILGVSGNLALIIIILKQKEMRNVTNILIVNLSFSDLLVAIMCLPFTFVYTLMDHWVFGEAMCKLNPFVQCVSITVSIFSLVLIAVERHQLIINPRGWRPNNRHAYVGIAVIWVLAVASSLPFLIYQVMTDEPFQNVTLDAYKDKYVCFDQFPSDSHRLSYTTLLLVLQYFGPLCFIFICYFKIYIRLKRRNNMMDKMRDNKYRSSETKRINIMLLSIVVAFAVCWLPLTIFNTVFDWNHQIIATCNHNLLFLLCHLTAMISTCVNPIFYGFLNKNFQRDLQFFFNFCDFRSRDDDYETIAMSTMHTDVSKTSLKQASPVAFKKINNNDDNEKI
NPY-Y1 antag – antagonists of human neuropeptide Y receptor Y1; P25929; HEK293-CNG Y1 cells, membrane potential fluorescence; NPY at EC95, then isoproterenol; inhibition, % at 3.6 µM; actives 1% (n = 200,000); AID 1040;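 active = inhibition above the campaign mean inhibition of all tested compounds plus 3 SD, cut at about 20% in these data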;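 also: 0% = DMSO wells given NPY plus isoproterenol and 100% = isoproterenol alone without NPY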
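Assay system: HEK293 Y1/CNG channel cell line; Doses: single compound dose of 3.6 µM, 0.4% DMSO; Timing: dye 3 h, compound 60 min room temperature, stimulation 45 min; Technique: Membrane-potential fluorescent dye readout; Measure: % inhibition of NPY effect.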
Measles CPE – protection of cells from measles virus; actives 1.5% (n = 140,000); protection (pct of control), % at 4 µM; Measles virus-infected cells, CPE protection, absorbance; in the data active = protection mostly above about 24%, no sharp cut-off; inactive = mostly below about 26%
NPY-Y2 PAM-ag – human NPY-Y2 potentiation or agonism, primary screen; cells expressing NPY-Y2, potentiator/agonist read-out; activation, % at 3.6 µM; actives 0.45% (n = 220,000); in the data active = activation above about 27%;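 also: cells stimulated with NPY near EC25 plus isoproterenol at EC100; 0% = vehicle plus submaximal agonist and 100% = vehicle plus saturating agonist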
MDM2 E3 inh – Mdm2 E3 ligase (human) inhibition; Q00987; actives 0.11% (n = 210,000); cell-based MDM2 ubiquitination luciferase reporter, 2 h; 0 = plate control, 100 = twice control, blank-subtracted; signal enhancement, % at 5 µM;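 active = signal enhancement of 30% or more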;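 also: luminescence tracks abundance of the self-degrading MDM2-luciferase fusion protein; higher signal means inhibition of MDM2 E3 ligase activity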
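Test system: mammalian cells stably expressing self-ubiquitinating, self-degrading MDM2 E3–luciferase fusion; Amount: 2000 cells in each well; Medium: DMEM; Schedule: 4 h settle plus 2 h compound, 37 °C; Technique: SteadyLite luciferase luminescence after 15 min room-temperature reagent incubation; Benchmarks: plate control and blank wells.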
NPY-Y1 ant conf – confirmation of human neuropeptide Y receptor Y1 antagonists; AID 1254; shares compounds with NPY-Y1 antag; HEK293-CNG NPY-Y1, membrane potential fluorescence, cAMP; NPY challenge against isoproterenol-raised cAMP; actives 21% (n = 1,200); inhibition, % at 3.6 µM; in the data active = inhibition above about 20%;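 also: 0% = vehicle with agonist plus stimulus and 100% = stimulus alone without agonist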
NPY-Y2 antag ct – antagonizes human NPY-Y2, counter-screen to NPY-Y1 antagonists; shares compounds with NPY-Y1 antag; HEK293 NPY-Y2 CNG membrane potential fluorescence, antagonism; cells given NPY, then isoproterenol; inhibition, % at 3.6 µM; actives 28% (n = 1,200);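 also: 0% = DMSO with agonist challenge and 100% = reference antagonist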
* hit, by the source's call; . = not tested or not shown. Hits are enriched below; roughly 2.8% of the tested compounds scored in any of these assays. Rule as the data show it, unless noted: active = inhibition above about 17%; inactive = the rest.

SMILES	NPY-Y2 antag	NPY1 pot ag	NPY-Y1 antag	Measles CPE	NPY-Y2 PAM-ag	MDM2 E3 inh	NPY-Y1 ant conf	NPY-Y2 antag ct
CC(=O)N(CCC(Cc1ccccc1)c1ccc2c(c1)OCO2)Cc1ccccc1F (stereo unspecified)	17	-16	21*	22	-5	-10	18	11
CCOC(=O)c1[nH]c(C)c(C(=O)N2CCc3ccccc32)c1C	5	-14	32*	3	-10	-13	0	9
OC(COc1c(F)cc(Br)cc1F)CN1CCN(c2ccc(F)cc2)CC1 (stereo unspecified)	7	-23	20*	2	2	-1	4	9
COc1ccc(-c2nn(-c3ccccc3)cc2/C=C/C(=O)N2CCN(c3ccccn3)CC2)cc1	.	-9	3	.	-1	-70	.	.
c1ccc(CN(Cc2ccccc2)c2nn[nH]n2)cc1	.	-16	4	.	-5	-17	.	.
COc1ccc(CSc2n[nH]c(C)n2)cc1Br	-2	7	-2	10	14	-7	.	.
O=C(COc1ccc(/C=N/NS(=O)(=O)c2ccccc2)cc1)NCc1ccccc1	1	0	-3	14	-3	-6	.	.
CN(CCC#N)C(=S)NC(=O)c1ccc(S(=O)(=O)N2CCOCC2)cc1	.	10	46*	.	4	-4	0	0
O=C(NC1CCCCC1)C(c1ccncc1)N(Cc1ccc2c(c1)OCO2)C(=O)C(F)(F)F (stereo unspecified)	9	-20	21*	4	-4	-3	9	5
O=C(Nc1ncc(Cc2ccc(SC(F)F)cc2)s1)c1ccccc1	8	-15	21*	5	4	5	4	16
CCCCCC1CCC(C(=O)O)CC1 (stereo unspecified)	12	-38	26*	9	-13	-17	.	.
COC(=O)COc1cccc(NS(=O)(=O)c2cccc([N+](=O)[O-])c2)c1	.	0	3	.	0	-1	.	.
Cc1sc(NC(=S)NC(=O)C2CCCCC2)c(C(N)=O)c1C	8	-5	-1	10	7	-5	.	.
C(=C\c1ccccc1)/CN1CCN(c2ncnc3c2oc2ccccc23)CC1	14	6	26*	4	-26	-24	11	16
CCOC(=O)c1c(NC(=O)c2ccco2)n(C2CCCCC2)c2nc3ccccc3nc12	10	3	25*	14	8	-14	-3	-2
O=C(NC(=O)N1CCN(c2ccc([N+](=O)[O-])cn2)CC1)c1c(Cl)cccc1Cl	.	17	.	.	-8	0	.	.
CN(C)CCNC(=O)c1sc2cccc(F)c2c1Cl	.	-22	33*	.	-6	-10	3	8
COCCCNCCCCOc1ccc(C)cc1[N+](=O)[O-]	2	-17	4	6	-5	-2	.	.
C[n+]1c2n(c3ccccc31)N=C(c1cc(C(C)(C)C)c(O)c(C(C)(C)C)c1)CS2	.	-32	65*	.	-28	-43	48*	39*
Cc1ccc(Cl)cc1N1CCN(C(c2ccc(C#N)cc2)c2nnnn2C2CCCC2)CC1 (stereo unspecified)	14	-12	27*	5	-18	-14	18	13
O=C(Nc1cc(S(=O)(=O)N2CCCCC2)ccc1N1CCCCC1)C1CC1	.	18	.	.	-5	.	.	.
Cc1ccccc1CC1(CO)CCCN(C(=O)c2ccccc2N(C)C)C1 (stereo unspecified)	.	13	28*	.	-7	-18	5	6
CCOC(=O)c1c(C)n(-c2ccc(C)cc2)c2ccc(OCC(O)CN3CCN(C)CC3)cc12 (stereo unspecified)	.	-57	47*	.	-47	-2	25*	47*
CC1(C)CC(=O)c2sc(NS(=O)(=O)c3ccc(F)cc3)nc2C1	.	-6	1	.	3	-16	.	.

Source: PubChem BioAssay
